Values after ≈ are worked out from the molar mass of the structure shown.
How the values were obtained:
5‐LO [1] = details: at‐risk patients with CAD ref 15; cited from earlier work
5‐LO [2] = details: cited from earlier work
[3] = test system: ex vivo calcium ionophore stimulated LTB4 production in whole blood; design: species or system human
Procedure, shortened: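 Lithium-heparin blood was drawn from dosed subjects 24 h before and just before dosing, then at set times after (SAD to 48 h; MAD daily predose and after last dose). Blood aliquots were stimulated in duplicate with 30 μM calcium ionophore A23187 or DMSO at 37°C, 100 rpm, for 30 min, then stopped on ice with EGTA. LTB₄ in plasma was measured by supported liquid extraction LC-MS/MS, against a baseline of the mean day 1/predose value.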

[4] = Pharmacokinetics, multiple ascending dose; type: in vivo, human
Procedure, shortened: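 Amorphous oral suspension was given once daily for 10 days to fasted healthy men (n = 6 per dose), with intensive sampling on days 1 and 10. K₂EDTA plasma and urine were measured by LC-MS/MS with a ¹³C₆-labelled internal standard (validated 1–1,000 nmol/L plasma, 20–20,000 nmol/L urine). Noncompartmental analysis on actual times; CL/F = dose/AUC; CLR = amount excreted unchanged/AUC.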

[5] = Solubility of amorphous and crystalline form; type: physicochemical; details: amorphous
[6] = test system: LTB4 production in human whole blood; assay: LTB4 production in human whole blood in vitro; type: cell-based; details: read-out: IC50, inhibition of LTB4 production
[7] = Pharmacokinetics, single ascending dose; type: in vivo, human; details: for AUC / CL/F / CLR / t½ / Cmax: geometric mean (%CV); for Tmax: median (range)
Procedure, shortened: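 Fasted (10 h overnight) healthy men received single oral doses of amorphous suspension, n = 6 per dose. K₂EDTA plasma and pooled urine were assayed by LC-MS/MS with a ¹³C₆-labelled internal standard (validated 1–1,000 nmol/L plasma, 20–20,000 nmol/L urine). Noncompartmental analysis used log-linear trapezoidal AUC extrapolated to infinity; CL/F = dose/AUC; CLR = amount excreted unchanged/AUC.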

Caco‐2 = assay: Caco-2 permeability and efflux; type: in vitro ADME
logD = type: physicochemical; details: pH 7.4
[8] = Human plasma protein binding; type: in vitro ADME
[9] = Human intestinal Ussing chamber metabolism; type: in vitro ADME; details: data not shown
[10] = Clinical safety and tolerability in healthy subjects; type: in vivo, human; details: for subjects reporting headache: active drug
Procedure, shortened: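 Healthy men aged 18–50 (BMI 18–30 kg/m², 50–100 kg), randomized, single-blind, placebo-controlled. SAD: single oral suspension doses of 25–1,200 mg, with sentinel pairs reviewed to 24 h. MAD: 60–600 mg once daily for 10 days. Vital signs, ECG, telemetry, clinical laboratory tests and adverse events were recorded before and after dosing and at follow-up 7–10 days post final dose.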

[11] = test system: cytochrome P450 (CYP)3A4 and CYP3A5; assay: In vitro metabolism studies; type: in vitro ADME
[12] = 60 mg OD, day 10, geometric mean (%CV)
[13] = 180 mg OD, day 1, geometric mean (%CV)
[14] = 180 mg OD, day 10, geometric mean (%CV)
[15] = 360 mg OD, day 1, geometric mean (%CV)
[16] = 360 mg OD, day 10, geometric mean (%CV)
[17] = 600 mg OD, day 1, geometric mean (%CV)
[18] = 600 mg OD, day 10, geometric mean (%CV)

## CC(c1cc2ccccc2s1)N(O)C(N)=O (centres unmarked) [zileuton]
5‐LO [1]
  flow‐mediated dilation in the brachial artery: improved
  leukotriene production in blood: inhibited

## C[C@H](C#Cc1ccc(Cc2ccc(F)cc2)s1)N(O)C(N)=O [VIA‐2291, Atreleuton]
5‐LO [2]; patients with ACS ref 13
  ex vivo stimulated LTB4 production: reduced
  noncalcified plaque volume: reduced
5‐LO [2]; patients with ACS, dose dependent ref 13, 14
  left ventricular ejection fraction: improved

## Cc1cc(-c2ccc(C(=O)[C@@H]3CCCC[C@H]3C(=O)Nc3cnn4c3C(=O)NCC4)cc2)n[nH]1 [AZD5718]
[3]; MAD, 180, 360, and 600 mg doses, last day of repeated dosing
  LTB4 production inhibition throughout the day: > 80%
[3]; SAD, single doses of 300–1,200 mg
  mean LTB4 inhibition throughout the whole day: > 80%
[3]; compared with both AM103 and VIA2291
  fold lower IC50 for ex vivo stimulated LTB4 inhibition: ~100 fold
[4]; 60 mg OD, day 1, geometric mean (%CV)
  AUCτ: 1,018 (22.4) nmol*h/L
[4]; 60 mg OD, day 1, median (range)
  Tmax: 0.8 (0.5–2.0) h
[4]; 60 mg OD, day 1, oral amorphous suspension, N = 6, geometric mean (%CV)
  Cmax: 167 nM
[4]; [12]
  AUCτ: 1,386 (27.4) nmol*h/L
  CL/F: 96.9 (27.4) L/h
  CLR: 0.64 (16.0) L/h
  Cmax: 220 nM
  t½: 11.6 (6.7) h
[4]; 60 mg OD, day 10, median (range)
  Tmax: 0.5 (0.5–1.0) h
[4]; [13]
  AUCτ: 3,732 (41.2) nmol*h/L
  Cmax: 847 nM
[4]; 180 mg OD, day 1, median (range)
  Tmax: 1.0 (1.0–1.0) h
[4]; [14]
  AUCτ: 5,128 (46.9) nmol*h/L
  CL/F: 78.6 (46.9) L/h
  CLR: 0.75 (16.0) L/h
  Cmax: 1240 nM
  t½: 11.2 (13.0) h
[4]; 180 mg OD, day 10, median (range)
  Tmax: 1.0 (1.0–1.0) h
[4]; [15]
  AUCτ: 10,350 (28.8) nmol*h/L
  Cmax: 2560 nM
[4]; 360 mg OD, day 1, median (range)
  Tmax: 1.0 (1.0–2.0) h
[4]; [16]
  AUCτ: 12,760 (31.0) nmol*h/L
  CL/F: 63.1 (31.0) L/h
  CLR: 0.99 (5.2) L/h
  Cmax: 3210 nM
  t½: 9.1 (10.7) h
[4]; 360 mg OD, day 10, median (range)
  Tmax: 1.0 (1.0–1.0) h
[4]; [17]
  AUCτ: 16,290 (48.6) nmol*h/L
  Cmax: 4930 nM
[4]; 600 mg OD, day 1, median (range)
  Tmax: 1.0 (1.0–1.0) h
[4]; [18]
  AUCτ: 23,170 (47.4) nmol*h/L
  CL/F: 58.0 (47.4) L/h
  CLR: 0.72 (23.3) L/h
  Cmax: 5690 nM
  t½: 9.9 (29.2) h
[4]; 600 mg OD, day 10, median (range)
  Tmax: 1.5 (1.0–3.0) h
[4]; Ctrough, once daily dosing
  accumulation on repeated dosing: small accumulation
[4]; repeated once daily dosing, Ctrough, visual inspection
  time to steady state: ~3 days
[5]
  solubility: 20 µM (≈ 8.93 µg/mL)
[6]
  IC50: 39 nM
[7]; 25 mg single dose
  AUC: 376.3 (38.1) nmol*h/L
  CL/F: 148.8 (38.1) L/h
  CLR: 0.68 (39.4) L/h
  t½: 10.3 (51.0) h
  Tmax: 3.0 (1.0–6.0) h
[7]; 50 mg single dose
  AUC: 727.0 (15.4) nmol*h/L
  CL/F: 153.9 (15.4) L/h
  CLR: 0.62 (14.7) L/h
  Cmax: 81.6 nM
  t½: 12.5 (33.3) h
  Tmax: 1.0 (1.0–3.0) h
[7]; 100 mg single dose
  AUC: 1,441 (45.3) nmol*h/L
  CL/F: 155.6 (45.3) L/h
  CLR: 0.66 (41.0) L/h
  Cmax: 170 nM
  t½: 12.7 (35.7) h
  Tmax: 1.0 (0.5–3.0) h
[7]; 300 mg single dose
  AUC: 8,462 (20.1) nmol*h/L
  CL/F: 79.4 (20.1) L/h
  CLR: 0.67 (23.7) L/h
  Cmax: 2360 nM
  t½: 13.7 (43.9) h
  Tmax: 1.0 (0.5–1.0) h
[7]; 600 mg single dose
  AUC: 18,810 (42.1) nmol*h/L
  CL/F: 71.5 (42.1) L/h
  CLR: 0.70 (15.4) L/h
  Cmax: 5050 nM
  t½: 11.4 (18.0) h
  Tmax: 1.0 (1.0–2.0) h
[7]; 1,200 mg single dose
  AUC: 35,840 (33.8) nmol*h/L
  CL/F: 75.0 (33.8) L/h
  CLR: 0.62 (12.1) L/h
  Cmax: 6880 nM
  t½: 10.3 (19.0) h
  Tmax: 1.5 (1.0–2.0) h
[7]; SAD, oral suspensions, results not presented
  relative bioavailability of the crystalline formulation compared with the amorphous formulation: much lower
[7]; after single dose administration and at steady state, all doses
  mean terminal half‐life: 10 to 12 h
[7]; single and multiple administration, except Ctrough in the MAD
  dose‐linearity of exposure: more than dose proportional increase in exposure
[7]; single and multiple dose, amorphous suspension, fasted
  median Tmax: ~1 h
[7]; unchanged drug in urine
  renal clearance as share of total oral clearance: ~1%
Caco‐2
  Papp: 24 10^−6 cm/s
  efflux ratio: 7.4
logD
  logD: 2.9
[8]
  human plasma protein binding: 95.7%
[9]
  metabolism kinetics: saturable metabolism
[10]; MAD study
  subjects experiencing an AE on active drug: 10 subjects
  subjects reporting headache: five
[10]; SAD 25–1,200 mg and MAD 60–600 mg
  serious adverse events: no serious adverse events
[10]; SAD and MAD, healthy subjects
  safety and tolerability findings: No clinically relevant safety and tolerability findings
[10]; SAD study
  subjects experiencing an AE on active drug: 17 subjects
  subjects reporting headache: three
[10]; up to 1,200 mg single, 600 mg OD for 10 days
  maximal tolerated dose: not established
[11]
  CYP‐isoforms involved in the metabolism: (CYP)3A4 and CYP3A5

— PMC5944575 (Clinical and Translational Science, 2018)
